# Experimental data published in ChEMBL document CHEMBL1157473, “Identification of 4-benzylamino-2-[(4-morpholin-4-ylphenyl)amino]pyrimidine-5-carboxamide derivatives as potent and orally bioavailable STAT6 inhibitors” (Bioorg Med Chem, 2008).
# Molecular target: T1, Signal transducer and activator of transcription 6 (Homo sapiens, UniProt P42226)
# T1 sequence (P42226 whole entry): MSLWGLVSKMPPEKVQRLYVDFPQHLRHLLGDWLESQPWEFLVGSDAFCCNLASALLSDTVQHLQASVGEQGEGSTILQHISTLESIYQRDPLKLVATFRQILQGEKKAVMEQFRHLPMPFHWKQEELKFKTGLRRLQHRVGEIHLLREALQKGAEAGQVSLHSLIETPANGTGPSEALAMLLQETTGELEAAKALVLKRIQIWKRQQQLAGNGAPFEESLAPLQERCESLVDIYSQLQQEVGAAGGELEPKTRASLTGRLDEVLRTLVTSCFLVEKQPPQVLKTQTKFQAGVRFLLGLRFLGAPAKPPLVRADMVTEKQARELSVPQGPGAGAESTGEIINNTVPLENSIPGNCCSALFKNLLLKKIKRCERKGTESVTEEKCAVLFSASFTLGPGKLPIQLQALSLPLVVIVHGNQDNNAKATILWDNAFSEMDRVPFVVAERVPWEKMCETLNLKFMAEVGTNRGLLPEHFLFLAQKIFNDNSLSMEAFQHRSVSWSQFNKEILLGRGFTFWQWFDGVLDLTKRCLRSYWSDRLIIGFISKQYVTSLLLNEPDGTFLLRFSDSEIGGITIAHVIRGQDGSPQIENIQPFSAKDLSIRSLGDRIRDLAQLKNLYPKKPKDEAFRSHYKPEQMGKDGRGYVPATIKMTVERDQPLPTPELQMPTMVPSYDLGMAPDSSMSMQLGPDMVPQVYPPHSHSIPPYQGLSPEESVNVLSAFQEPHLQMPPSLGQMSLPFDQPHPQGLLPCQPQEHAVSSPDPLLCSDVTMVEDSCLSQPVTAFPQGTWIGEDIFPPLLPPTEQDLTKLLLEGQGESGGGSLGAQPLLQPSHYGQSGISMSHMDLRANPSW
# Test: Inhibition of STAT6 activation in FW4 reporter cells
# Assay type: cell-based
# Settings: not given
row,Structure (SMILES),IC50 [nM]
1,NC(=O)c1cnc(Nc2ccc(N3CCOCC3)cc2)nc1NCc1cccc(C(F)(F)F)c1,130
2,COc1ccccc1CNc1nc(Nc2ccc(N3CCOCC3)cc2)ncc1C(N)=O,8.2
3,NC(=O)c1cnc(Nc2ccc(N3CCCCC3)cc2)nc1NCc1ccccc1,120
4,NC(=O)c1cnc(Nc2ccc(N3CCOCC3)cc2)nc1NCc1cccc(O)c1,19
5,NC(=O)c1cnc(Nc2ccc(N3CCOCC3)cc2)nc1NCc1cc(F)cc(F)c1,5.5
6,NC(=O)c1cnc(Nc2ccc(N3CCOCC3)cc2)nc1NCc1ccccc1N,310
7,NC(=O)c1cnc(Nc2ccc(CCCO)cc2)nc1NCc1ccccc1,81
8,COc1cccc(CNc2nc(Nc3ccc(N4CCOCC4)cc3)ncc2C(N)=O)c1,25
9,NC(=O)c1cnc(Nc2ccc(N3CCOCC3)cc2)nc1NCc1ccc(F)cc1F,310
10,NC(=O)c1cnc(Nc2ccc(N3CCOCC3)cc2)nc1NCc1cccc(F)c1,1.8
11,NC(=O)c1cnc(Nc2ccc(N3CCC(O)C3)cc2)nc1NCc1ccccc1 (stereo not drawn),98
12,NC(=O)c1cnc(Nc2ccc(N3CCC(O)CC3)cc2)nc1NCc1ccccc1,16

# Next, values leading:
row,IC50 [nM],Structure (SMILES)
1,5200,CC(=O)Nc1ccccc1CNc1nc(Nc2ccc(N3CCOCC3)cc2)ncc1C(N)=O
2,2000,CS(=O)(=O)c1ccccc1CNc1nc(Nc2ccc(N3CCOCC3)cc2)ncc1C(N)=O
3,650,NC(=O)c1cnc(Nc2ccc(N3CCCC3)cc2)nc1NCc1ccccc1
4,650,NC(=O)c1cnc(Nc2ccc(N3CCOCC3)cc2)nc1NCc1ccc(F)cc1
5,95,NC(=O)c1cnc(Nc2ccc(CCO)cc2)nc1NCc1ccccc1
6,61,NC(=O)c1cnc(NCCc2cc(Cl)c(O)c(Cl)c2)nc1NCc1ccccc1
7,38,NC(=O)c1cnc(Nc2ccc(N3CCOCC3)cc2)nc1NCc1ccccc1[N+](=O)[O-]
8,36,NC(=O)c1cnc(Nc2ccc(N3CCOCC3)cc2)nc1NCc1cccc(Cl)c1
9,25,NC(=O)c1cnc(Nc2ccc(N3CCOCC3)cc2)nc1NCc1ccccc1C(F)(F)F
10,23,CSc1ccccc1CNc1nc(Nc2ccc(N3CCOCC3)cc2)ncc1C(N)=O
11,22,NC(=O)c1cnc(Nc2ccc(N3CCOCC3)cc2)nc1NCc1ccccc1O
12,17,CN1CCC(c2ccc(Nc3ncc(C(N)=O)c(NCc4ccccc4)n3)cc2)CC1
13,11,Cc1ccccc1CNc1nc(Nc2ccc(N3CCOCC3)cc2)ncc1C(N)=O
14,7.9,NC(=O)c1cnc(Nc2ccc(N3CCOCC3)cc2)nc1NCc1ccccc1Cl
15,7,NC(=O)c1cnc(Nc2ccc(N3CCNCC3)cc2)nc1NCc1ccccc1
16,6.2,CN1CCN(c2ccc(Nc3ncc(C(N)=O)c(NCc4ccccc4)n3)cc2)CC1
17,2.2,NC(=O)c1cnc(Nc2ccc(N3CCOCC3)cc2)nc1NCc1c(F)cccc1F
18,2.1,NC(=O)c1cnc(Nc2ccc(N3CCOCC3)cc2)nc1NCc1cccc(F)c1F
19,1.8,NC(=O)c1cnc(Nc2ccc(N3CCOCC3)cc2)nc1NCc1cc(F)cc(F)c1F
20,1.6,NC(=O)c1cnc(Nc2ccc(N3CCOCC3)cc2)nc1NCc1cc(F)ccc1F
21,1.4,NC(=O)c1cnc(Nc2ccc(N3CCOCC3)cc2)nc1NCc1ccccc1F

# System: not listed separately
# Test: Volume of distribution in BALB/c mouse at 1 mg/kg, iv
# Assay type: ADME, organism-based
# Design: dose 1 mg/kg, route intravenous
# Settings: in vivo
# How it was run: (§1)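 Overnight-fasted 8-week-old female Balb/c mice were given 1 mg/kg by tail-vein injection at 10 mL/kg, in a Cremophor EL/saline-based vehicle. Plasma was extracted by solid-phase extraction and analysed by HPLC-MS-MS.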
row,Vd [L/kg],Structure (SMILES)
1,3.91,NC(=O)c1cnc(Nc2ccc(N3CCOCC3)cc2)nc1NCc1ccccc1
2,0.931,NC(=O)c1cnc(NCCc2cc(Cl)c(O)c(Cl)c2)nc1NCc1ccccc1

# System: not listed separately
# Test: Dissociation constant, pKa of the compound
# Assay type: physicochemical
# Settings: not given
row,Structure (SMILES),pKa
1,Oc1ccccc1Cl [2-CHLOROPHENOL],9.13
2,"Oc1c(Cl)cccc1Cl [2,6-DICHLOROPHENOL]",7.15

# System: not listed separately
# Test: Clearance in BALB/c mouse at 1 mg/kg, iv
# Assay type: ADME, organism-based
# Design: dose 1 mg/kg, route intravenous
# Settings: in vivo
# How it was run: as §1
row,clearance [mL/min/kg],Structure (SMILES)
1,59.6,NC(=O)c1cnc(Nc2ccc(N3CCOCC3)cc2)nc1NCc1ccccc1
2,168,NC(=O)c1cnc(NCCc2cc(Cl)c(O)c(Cl)c2)nc1NCc1ccccc1

# System: not listed separately
# Test: Half life in BALB/c mouse at 1 mg/kg, iv
# Assay type: ADME, organism-based
# Design: dose 1 mg/kg, route intravenous
# Settings: in vivo
# How it was run: as §1
row,half-life [min],Structure (SMILES)
1,45.6,NC(=O)c1cnc(Nc2ccc(N3CCOCC3)cc2)nc1NCc1ccccc1
2,3.6,NC(=O)c1cnc(NCCc2cc(Cl)c(O)c(Cl)c2)nc1NCc1ccccc1

# System: not listed separately
# Test: Oral bioavailability in BALB/c mouse at 10 mg/kg
# Assay type: ADME, organism-based
# Settings: in vivo
# How it was run: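 Oral dose of 10 mg/kg in 0.5% methylcellulose (10 mL/kg) to overnight-fasted 8-week-old female Balb/c mice, against a 1 mg/kg iv dose. Blood was sampled from the vena cava at 0.25 to 24 h. Plasma was assayed by solid-phase extraction and HPLC-MS-MS.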
row,bioavailability [%],Structure (SMILES)
1,1,NC(=O)c1cnc(NCCc2cc(Cl)c(O)c(Cl)c2)nc1NCc1ccccc1

# System: not listed separately
# Test: Oral bioavailability in BALB/c mouse at 3 mg/kg
# Assay type: ADME, organism-based
# Settings: in vivo
# How it was run: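 Mice were 8-week-old female Balb/c, fasted overnight, given 3 mg/kg po in 0.5% methylcellulose (10 mL/kg), with 1 mg/kg iv as reference. Vena cava blood was collected at 0.25 to 24 h. Plasma was extracted by solid-phase extraction and quantified by HPLC-MS-MS.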
row,bioavailability [%],Structure (SMILES)
1,30,NC(=O)c1cnc(Nc2ccc(N3CCOCC3)cc2)nc1NCc1ccccc1
